Screening data (PubChem BioAssay)
The list is not random: actives were taken first. Their share in the collection is about 1.2%.
CAL PDZ FP-1: inhibitors of human CAL PDZ peptide binding. 0.92% of 300,000 active. purified CAL PDZ, TMR-peptide fluorescence polarization, 1 h. inhibition, % at 24.9 µM;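 active = mean inhibition of at least 30% with at least half of replicates also reaching 30%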;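 note: 0% = DMSO neutral control and 100% = excess unlabeled competitor peptide PRC23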
ARNT-TACC3 inh: disrupts binding between human ARNT and TACC3; 0.66% of 390,000 active; Q9Y6A5; AID 623870; inhibition, % at 9.99 µM; AlphaScreen His-ARNT PAS-B/GST-TACC3 binding, luminescence; TACC3 fragment carries E629A point mutation;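 active = mean inhibition of replicates at least 50% and at least half of replicates each reaching 50%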;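 note: 0% = complete ARNT plus TACC3 wells and 100% = ARNT alone without TACC3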
CaV13 ICDI inh: Primary screen for inhibitors of IQ motif and Ca2+-dependent inactivation inhibitor domain binding in CACNA1D, Förster resonance energy transfer in living cells, …; AID 743397; 0.098% of 340,000 active; inhibition, % at 12.3 µM; HEK cells, CFP/YFP FRET ICDI-IQ, plate reader, 10 min; percent FRET-ratio fall versus neutral wells;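 active = mean replicate inhibition of at least 30% and at least 1% of replicates passing that level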;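 note: 0% = median of the neutral control wells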
CAL PDZ FP-2: blocks peptide binding to human CAL PDZ domain | purified CAL PDZ, TMR-peptide fluorescence polarization, 1 h | inhibition, % at 20 µM | 0.02% of 330,000 active;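 active = highest replicate inhibition of at least 40%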;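 note: plate controls were DMSO neutral control wells for no effect and unlabeled competitor peptide control wells for full effect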
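Material: tagged CAL PDZ domain; buffer or medium: 25 mM sodium phosphate pH 7.4, 150 mM NaCl, TCEP, IgG, Thesit; compound dosing: single point, 20 µM; schedule: 1 h incubation at room temperature before polarization reading; measured by: FP readout, S and P plane fluorescence; read-out basis: percent inhibition from loss of millipolarization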
Active calls of the source: *; ! = not active in a repeat.

What do the screens show for `NC(=O)Cn1cc(/C=N\NS(=O)(=O)c2ccc(F)cc2)c2ccccc21`?
CAL PDZ FP-1: 35*; ARNT-TACC3 inh: 3; CaV13 ICDI inh: -3; CAL PDZ FP-2: 0

What do the screens show for `CC1CN(CCCCOc2ccc(Cl)c3ccccc23)CC(C)O1` (stereo not drawn)?
CAL PDZ FP-1: 43*; ARNT-TACC3 inh: -1; CaV13 ICDI inh: -5; CAL PDZ FP-2: 20

What do the screens show for `CCN(C[C@H]1[C@H](c2ccc(C3=CCCC3)cc2)[C@@H](CO)N1C(C)=O)C(C)=O`?
ARNT-TACC3 inh: 4

Results for CCNc1ccc2noc3c2c1C(=O)c1ccccc1-3 ?
CAL PDZ FP-1: 18; ARNT-TACC3 inh: 16; CAL PDZ FP-2: 44*

What do the screens show for `CC(C)c1c(Cl)c(O)c(-c2ccccc2)c(=O)n1-c1ccc(F)cc1`?
CAL PDZ FP-1: 38*; ARNT-TACC3 inh: -65; CaV13 ICDI inh: -3; CAL PDZ FP-2: 0

How did O=C1CSC(=S)N1/N=C/c1cc(Br)c(O)c(Br)c1 do in these assays?
CAL PDZ FP-1: 59*; CAL PDZ FP-2: -10

How did O=C(COC(=O)c1ccc[nH]c1=O)NCC1CCCO1 (stereo not drawn) do in these assays?
CAL PDZ FP-1: 56*; ARNT-TACC3 inh: -6; CaV13 ICDI inh: -7; CAL PDZ FP-2: 0

What do the screens show for `CS(=O)(=O)Nc1ccc2c(c1)[C@H]1C[C@H](CC(=O)NCc3cccnc3)O[C@@H](CO)[C@H]1O2`?
ARNT-TACC3 inh: -1

What do the screens show for `COc1ccc(C(=O)Nc2ccc3c(c2)C(=O)N(C)C[C@H](OC)[C@H](C)CN[C@@H](C)CO3)cc1`?
ARNT-TACC3 inh: -9

Results for CN(C(=O)c1ccccc1)C1(C)CCS(=O)(=O)C1 (stereo not drawn) ?
CAL PDZ FP-1: -2; CAL PDZ FP-2: -2

What do the screens show for `COCC(=O)N(C)C[C@H]1Oc2cc(C#Cc3cccnc3)ccc2S(=O)(=O)N([C@H](C)CO)C[C@H]1C`?
ARNT-TACC3 inh: active!; CaV13 ICDI inh: -9

Results for Cc1noc(C)c1S(=O)(=O)Nc1ccc2c(c1)CC(=O)N([C@H](C)CO)C[C@H](C)[C@@H](CN(C)C)O2 ?
ARNT-TACC3 inh: -5

How did CCCc1ccc(C(=O)/C=C/N(C)C)cc1 do in these assays?
CAL PDZ FP-1: 53*; ARNT-TACC3 inh: 5; CaV13 ICDI inh: 2; CAL PDZ FP-2: -4

What do the screens show for `O=C(CN1CCN(C/C=C/c2ccccc2)CC1)NC(=O)NC1CCCCC1`?
CAL PDZ FP-1: 72*; ARNT-TACC3 inh: 3; CaV13 ICDI inh: -20

What do the screens show for `O=C(CSc1nc2ccc(N3CCOCC3)cc2c(=O)n1CCc1ccccc1)NCC1CCCO1` (stereo not drawn)?
CAL PDZ FP-1: 68*; ARNT-TACC3 inh: -1; CaV13 ICDI inh: -3; CAL PDZ FP-2: -3

How did O=C(NC1CCCCC1)N1CCN(c2nc(-c3ccccc3)cs2)CC1 do in these assays?
CAL PDZ FP-1: 59*; ARNT-TACC3 inh: 10; CaV13 ICDI inh: -6; CAL PDZ FP-2: -8

What do the screens show for `C[C@H](CO)N1C[C@H](C)[C@@H](CN(C)C(=O)Nc2ccc(F)cc2)OCCCC[C@H](C)Oc2ccc(NC(=O)CCC(F)(F)F)cc2C1=O`?
ARNT-TACC3 inh: -3

What do the screens show for `Cc1cccc(NC(=O)Cn2c(/C=C/c3ccccc3)nc3ccccc32)c1`?
CAL PDZ FP-1: -2; ARNT-TACC3 inh: 48*; CaV13 ICDI inh: -16; CAL PDZ FP-2: -2

Results for Nc1nc(NCC2CCCO2)nc(Nc2cccc(F)c2)c1[N+](=O)[O-] (stereo not drawn) ?
CAL PDZ FP-1: 79*; ARNT-TACC3 inh: -13; CaV13 ICDI inh: -3; CAL PDZ FP-2: 0

Results for O=[N+]([O-])c1cc(Cl)c(O)c2ncccc12 ?
CAL PDZ FP-1: 1; ARNT-TACC3 inh: 57*; CaV13 ICDI inh: -5; CAL PDZ FP-2: 0

Results for O=C(NC(=S)Nn1cnnc1)c1ccccc1Br ?
CAL PDZ FP-1: 53*; ARNT-TACC3 inh: -1; CaV13 ICDI inh: -14; CAL PDZ FP-2: 0

How did C[C@@H]1CN([C@H](C)CO)C(=O)c2cc(NS(C)(=O)=O)ccc2O[C@@H](C)CCCCO[C@H]1CN(C)S(=O)(=O)c1ccc(F)cc1 do in these assays?
ARNT-TACC3 inh: -4

How did O=C(Cn1cc([N+](=O)[O-])cn1)NCc1ccccc1 do in these assays?
CAL PDZ FP-1: 43*; ARNT-TACC3 inh: 1; CaV13 ICDI inh: 8; CAL PDZ FP-2: 0

Results for Cc1ccc(NC(=O)CSc2nnc(CNC(=O)c3ccco3)o2)cc1 ?
CAL PDZ FP-1: -1; ARNT-TACC3 inh: -1; CaV13 ICDI inh: 9; CAL PDZ FP-2: -3

What do the screens show for `Cc1nn(Cc2ccccc2)c(Cl)c1C(=O)NCCc1ccccc1`?
CAL PDZ FP-1: -3; ARNT-TACC3 inh: 14; CaV13 ICDI inh: 5; CAL PDZ FP-2: -1

How did Cc1cc(=O)oc2c3c(cc(OCC(=O)N4CCC[C@H]4C(=O)O)c12)OC(C)(C)CC3 do in these assays?
CAL PDZ FP-1: -1; ARNT-TACC3 inh: 32*; CAL PDZ FP-2: 0

How did COc1ccc(NC(=O)N(C)C[C@@H]2Oc3ccc(NC(=O)Nc4ccc5c(c4)OCO5)cc3C(=O)N([C@@H](C)CO)C[C@H]2C)cc1 do in these assays?
ARNT-TACC3 inh: 8

Results for O=C(C[C@H]1CC[C@@H](NS(=O)(=O)c2ccc(F)cc2)[C@H](CO)O1)NC1CCC1 ?
ARNT-TACC3 inh: 30*

What do the screens show for `COC(=O)c1c(CC[C@@H](CO)NC(=O)N[C@H](Cc2ccccc2)Cn2cc(-c3ccccn3)nn2)oc(C(C)=O)c1C(=O)OC`?
ARNT-TACC3 inh: 22*

How did COc1cc(/C=C(\C#N)C(=O)NC(C)C)cc(Cl)c1O do in these assays?
CAL PDZ FP-1: 4; ARNT-TACC3 inh: 27; CaV13 ICDI inh: 48*; CAL PDZ FP-2: 0

How did Cc1cc(C(=O)N2CCCC(CCC(=O)N3CCN(c4ccccn4)CC3)C2)c(C)o1 (stereo not drawn) do in these assays?
CAL PDZ FP-1: 45*; ARNT-TACC3 inh: -2; CaV13 ICDI inh: 1; CAL PDZ FP-2: 0

How did CCN(CC)c1ccc2cc(C(N)=O)c(=N)oc2c1 do in these assays?
CAL PDZ FP-1: 6; CaV13 ICDI inh: 4; CAL PDZ FP-2: 0

What do the screens show for `C[C@@H]1CCCCO[C@@H](CN(C)Cc2ccc(Cl)c(Cl)c2)[C@H](C)CN([C@@H](C)CO)C(=O)c2cc(NS(=O)(=O)c3ccc(Cl)cc3)ccc2O1`?
ARNT-TACC3 inh: 1

What do the screens show for `S=c1[nH]nc(-c2ccc(Br)cc2)n1-c1ccc(Br)cc1`?
CAL PDZ FP-1: 2; ARNT-TACC3 inh: -3; CaV13 ICDI inh: -5; CAL PDZ FP-2: -1

What do the screens show for `Cc1[nH]c2ccccc2c1C(=O)CSc1ccccc1`?
CAL PDZ FP-1: -2; ARNT-TACC3 inh: -5; CaV13 ICDI inh: -5; CAL PDZ FP-2: 0

What do the screens show for `O=C(Nc1ccccc1C(=O)O)c1cccc(N2C(=O)c3ccccc3C2=O)c1`?
CAL PDZ FP-1: 51*; ARNT-TACC3 inh: -1; CaV13 ICDI inh: -7; CAL PDZ FP-2: -2
